In the test the test system is SNU-387. Put plainly: Cytotoxicity against human SNU387 cells after 48 hrs by MTT assay. Type of test: functional, cell-based. Conditions: SNU-387, 48 h. In outline:
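SNU387 hepatoma cells (Shanghai Cell Bank) grown in RPMI1640 with 10% FBS, seeded in 96-well plates and exposed to test compounds at various concentrations for 48 h. Viability read by MTT, absorbance at 570 nm. IC50 calculated from concentration-response; samples assayed in triplicate, paclitaxel as positive control.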
(In general: Formazan colour is commonly taken as a measure of viable cells.)

SMILES strings stand for the structures.

By IC50 is commonly meant the concentration needed to halve the response being measured. A lower IC50 goes with greater potency in that assay. As to `CCCCCCCCCC(=O)O[C@@]12[C@H](OC(C)=O)[C@@H](C)[C@@]3(O)[C@@H](C=C(CO)C[C@]4(O)C(=O)C(C)=C[C@@H]34)[C@@H]1C2(C)C`, the IC50 was above 10 µM.

With `C/C=C(\C)C(=O)O[C@@H]1[C@@H](C)[C@]2(O)[C@@H]3C=C(C)C(=O)[C@@H]3CC(CO)=C[C@H]2[C@@H]2C(C)(C)[C@]12OC(C)=O`, the IC50 is above 10 µM.

As for `CC(=O)O[C@H]1C(=O)[C@@]2(C)[C@H]([C@H](OC(=O)c3ccccc3)[C@]3(O)C[C@H](OC(=O)[C@H](O)[C@@H](NC(=O)c4ccccc4)c4ccccc4)C(C)=C1C3(C)C)[C@]1(OC(C)=O)CO[C@@H]1C[C@@H]2O` [PACLITAXEL], the IC50 came out at 0.27 µM.

`C/C=C(\C)C(=O)O[C@@]12[C@H](OC(=O)C(C)CC)[C@@H](C)[C@@]3(O)[C@@H](C=C(CO)C[C@]4(O)C(=O)C(C)=C[C@@H]34)[C@@H]1C2(C)C` (stereo not given in full): the IC50 is above 10 µM.

For `C/C=C(\C)C(=O)O[C@@H]1[C@@H](C)[C@@]2(O)[C@@H](C=C(CO)C[C@]3(O)C(=O)C(C)=C[C@@H]23)[C@@H]2C(C)(C)[C@]12OC(=O)C(C)C`, the IC50 is above 10 µM.

`CCCCCCCCCCCCCC(=O)O[C@@H]1[C@@H](C)[C@@]2(O)[C@@H](C=C(CO)C[C@]3(O)C(=O)C(C)=C[C@@H]23)[C@@H]2C(C)(C)[C@]12OC(C)=O` [PHORBOL MYRISTATE ACETATE] gave an IC50 above 10 µM.

Compound `CCCCC/C=C\C/C=C\CCCCCCCC(=O)OCC1=C[C@H]2[C@@H]3C(C)(C)[C@]3(OC(C)=O)[C@H](O)[C@@H](C)[C@]2(O)[C@@H]2C=C(C)C(=O)[C@@H]2C1` registered an IC50 of 8.1 µM.

In turn, `C/C=C(\C)C(=O)O[C@@H]1[C@@H](C)[C@]2(O)[C@@H]3C=C(C)C(=O)[C@@H]3CC(CO)=C[C@H]2[C@@H]2C(C)(C)[C@]12OC(=O)C(C)C` came in with an IC50 above 10 µM.

For the compound `C/C=C(\C)C(=O)O[C@@H]1[C@@H](C)[C@@]2(O)[C@@H](C=C(CO)C[C@]3(O)C(=O)C(C)=C[C@@H]23)[C@@H]2C(C)(C)[C@]12OC(=O)C(C)CC` (stereo not given in full), the IC50 was found to be 8.7 µM.

The compound `CCCCCCCCCCCCCCCC(=O)O[C@@H]1[C@@H](C)[C@@]2(O)[C@@H](C=C(CO)C[C@]3(O)C(=O)C(C)=C[C@@H]23)[C@@H]2C(C)(C)[C@]12OC(C)=O` yielded an IC50 above 10 µM.

Turning to `CCCCCCCCCCCC(=O)O[C@@]12[C@H](OC(C)=O)[C@@H](C)[C@@]3(O)[C@@H](C=C(CO)C[C@]4(O)C(=O)C(C)=C[C@@H]34)[C@@H]1C2(C)C`, the IC50 was above 10 µM.

`C/C=C(\C)C(=O)O[C@@H]1[C@@H](C)[C@@]2(O)[C@@H](C=C(CO)C[C@]3(O)C(=O)C(C)=C[C@@H]23)[C@@H]2C(C)(C)[C@]12OC(=O)CC` had an IC50 above 10.2 µM.

Turning to `CCCCCCCC/C=C\CCCCCCCC(=O)OCC1=C[C@H]2[C@@H]3C(C)(C)[C@]3(OC(C)=O)[C@H](O)[C@@H](C)[C@]2(O)[C@@H]2C=C(C)C(=O)[C@@]2(O)C1`, inhibition was half-maximal at 1.2 µM (IC50).

With `CCCCC/C=C\C/C=C\CCCCCCCC(=O)OCC1=C[C@H]2[C@@H]3C(C)(C)[C@]3(OC(C)=O)[C@H](O)[C@@H](C)[C@]2(O)[C@@H]2C=C(C)C(=O)[C@@]2(O)C1`, the IC50 is 3.4 µM.

In turn, `C/C=C(\C)C(=O)O[C@@H]1[C@@H](C)[C@]2(O)[C@@H]3C=C(C)C(=O)[C@@H]3CC(CO)=C[C@H]2[C@@H]2C(C)(C)[C@]12OC(=O)Cc1ccccc1` returned an IC50 above 10 µM.

`C/C=C(\C)C(=O)O[C@@H]1[C@@H](C)[C@]2(O)[C@@H]3C=C(C)C(=O)[C@@H]3CC(CO)=C[C@H]2[C@@H]2C(C)(C)[C@]12OC(=O)C(C)CC` (stereo not given in full) yielded an IC50 above 10 µM.

`CCC(C)C(=O)O[C@@H]1[C@@H](C)[C@@]2(O)[C@@H](C=C(CO)C[C@]3(O)C(=O)C(C)=C[C@@H]23)[C@@H]2C(C)(C)[C@]12OC(=O)C(C)C` (stereo not given in full) returned an IC50 above 10 µM.

`C/C=C(\C)C(=O)O[C@@H]1[C@@H](C)[C@]2(O)[C@@H]3C=C(C)C(=O)[C@@H]3CC(CO)=C[C@H]2[C@@H]2C(C)(C)[C@]12OC(=O)CCCCCCCCC` displayed an IC50 above 10 µM.

`CCCCCCCCCCCC(=O)O[C@@]12[C@H](OC(=O)C(C)CC)[C@@H](C)[C@@]3(O)[C@@H](C=C(CO)C[C@]4(O)C(=O)C(C)=C[C@@H]34)[C@@H]1C2(C)C` (stereo not given in full) displayed an IC50 above 10 µM.

The compound `CCCCCCCC/C=C\CCCCCCCC(=O)OCC1=C[C@H]2[C@@H]3C(C)(C)[C@]3(OC(C)=O)[C@H](O)[C@@H](C)[C@]2(O)[C@@H]2C=C(C)C(=O)[C@@H]2C1` came in with a concentration for half-maximal inhibition (IC50) of 6.6 µM.

For the origin of these results see ChEMBL document CHEMBL2375233, “Cytotoxic phorbol esters of Croton tiglium” (J Nat Prod, 2013).
